The values that follow come from paper PMC8485890 (Hepatology Communications, 2021).

In one data set the test system is C57BL/6J mice. The data set can be described thus: Survival of mice after APAP overdose. The data set is classed as in vivo, mouse (C57BL/6J). The note with it: APAP 600 mg/kg oral gavage, within 24 hours. A digest of the protocol:
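Fasted C57BL/6J mice were dosed by oral gavage with APAP dissolved in warm saline, at several doses including 600 mg/kg, and survival was tracked (n ≥ 9 per group). In the 24-h treatment arm, peptide was given intravenously at 100 µg/dose, 6, 12 and 18 h after APAP.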

In data set [1] the test system is pro-inflammatory mediators in liver and serum. The data set can be described thus: Cytokine/chemokine ELISA in liver lysates and serum of APAP-treated mice. The note with it: APAP 600 mg/kg, as early as 6 hours. It counts as in vivo, mouse. A digest of the protocol: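 Fasted mice received APAP (600 mg/kg) dissolved in warm saline by oral gavage; controls received vehicle. TNF-α, CXCL1, CXCL2 and CXCL6 were measured by ELISA in liver lysates and serum over a time course after overdose. Groups had at least five mice, and experiments were run at least twice. Data are mean ± SEM, compared by one-way ANOVA.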
In general terms: ELISA stands for enzyme-linked immunosorbent assay.

The subject of the next data set is neutrophils in the liver. The data set can be described thus: Neutrophil recruitment to the liver. The data set is classed as in vivo, mouse (LysM-eGFP). The note with it: APAP-treated LysM-eGFP mice, time course. A digest of the protocol: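 LysM-eGFP mice were fasted and given oral APAP in warm saline. Neutrophils were counted in the liver by their GFP signal using confocal intravital microscopy over the injury time course. Extracellular DNA was visualised with i.v. Sytox green (2 µL of 5 mM). Groups had at least five mice, with experiments repeated at least twice. Data are mean ± SEM.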

Data set [2] concerns liver of APAP-treated mice. The data set can be described thus: Serum ALT. As to conditions: APAP 600 mg/kg oral gavage; 6 to 36 hours after overdose. It counts as in vivo, mouse. A digest of the protocol:
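Fasted mice received APAP 600 mg/kg, dissolved in warm saline, by oral gavage. Hepatocyte necrosis was followed over time by serum ALT, and liver sections were examined by H&E histopathology. Groups had at least five mice, and each experiment was done at least twice. Data are mean ± SEM, analysed by t test or one-way ANOVA.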

A further data set deals with liver. Nature of the data set: Histopathology of liver sections. It counts as in vivo, mouse. As to conditions: APAP 600 mg/kg, H&E-stained liver sections, up to 24 hours. A digest of the protocol:
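APAP (600 mg/kg) was given in warm saline by oral gavage to fasted mice. Livers were taken at times up to 24 h. Necrotic areas were scored on sections stained with hematoxylin and eosin. Groups had at least five mice, and experiments were repeated at least twice. Data are mean ± SEM.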

Data set [3] deals with myeloperoxidase (MPO) activity in liver. Nature of the data set: MPO activity in liver lysates. It counts as in vivo, mouse. As to conditions: APAP-treated C57BL/6J mice. A digest of the protocol:
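MPO activity was measured in liver lysates as an estimate of neutrophil infiltration. C57BL/6J mice were fasted, then dosed with APAP in warm saline by oral gavage. Treatment arms received 100 µg peptide i.v. at 6, 12 and 18 h after overdose. Groups had at least five mice, and each experiment was run at least twice. Data are mean ± SEM, compared by t test or one-way ANOVA.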

The test system of data set [4] is APAP-induced liver injury. The note with it: reducing agent; cited from earlier work.
In a further data set the test system is bacterial DNA. The note with it: bacterial DNA present in skin injury; cited from earlier work.
For data set [5] the following is noted: cited from earlier work.
Data set [6] has as its system extracellular DNA and MIG30 staining in the liver. Nature of the data set: Enzymatic removal of DNA and MIG30 staining from the injured liver. The data set is classed as in vivo, mouse. The note with it: APAP-treated mice, MIG30-TAMRA 20 µg; hyaluronidase 1,000 U or heparinase III 100 µg i.v.; up to 10 minutes. A digest of the protocol: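 Fasted mice received APAP (dissolved in warm saline) by oral gavage. They then received i.v. Sytox green and 20 µg TAMRA-labelled peptide. Next they were given i.v. hyaluronidase (1,000 U) or heparinase III (100 µg); DNase 1 (1,000 U) was given similarly. Mean fluorescence intensity of DNA and peptide in liver was followed by confocal intravital microscopy for up to 10 minutes.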

Take `CC(=O)Nc1ccc(O)cc1` [APAP, Acetaminophen]: the mortality (commonly the percentage killed) in the data set with C57BL/6J mice stood at 40%. Moreover, in data set [1], the “CXCL1 produced in the liver” value is “significant amounts”, the “CXCL2 produced in the liver” value is reported as “significant amounts”, the “CXCL6 produced in the liver” value is “significant amounts” and the “TNF-α produced in the liver” value is “significant amounts”. In the data set on neutrophils in the liver, the “neutrophil infiltration in the liver” value was “profound neutrophil infiltration was observed between 12 and 36 hours after injury, which was maximal at the 24‐hour timepoint”. In data set [2], the “liver damage (serum ALT levels)” value was “significant liver damage as early as 6 hours after APAP intoxication and up to 36 hours after the overdose”. For the same molecule, the “hepatic necrosis (histopathology)” value with liver is “extensive hepatic necrosis”. For the same molecule, the “neutrophils in liver by MPO assay” value in [3] is listed as “presence of neutrophils predominantly 24 hours after APAP treatment”.
For `CC(=O)N[C@@H](CS)C(=O)O` [N‐acetylcysteine], in [4], the “effect on APAP-induced liver injury and inflammation” value is listed as “effective only if given soon after the APAP challenge or as a pretreatment”.
As to CXCL10: chemokine CXCL10, the “binding to bacterial DNA” value in the data set on bacterial DNA is listed as “bind to bacterial DNA”.
In the case of CXCL11: chemokine CXCL11, the “binding to bacterial DNA” value in the data set on bacterial DNA is on record as “bind to bacterial DNA”.
On to KKVLKVRKAQRSRQKKTT [control peptide], for which the GAG binding result in data set [5] is “poor GAG affinity”.
As for hyaluronidase, the “removal of MIG30 staining from liver by glycosidase” value in data set [6] was “Neither the DNA nor the MIG30 staining were significantly removed”.

B1: heparinase: Heparinase III produced and provided by A. Kungl (protein, UniProt Q59289 25-659, looked up)
Heparin-sulfate lyase: QSSSITRKDFDHINLEYSGLEKVNKAVAAGNYDDAAKALLAYYREKSKAREPDFSNAEKPADIRQPIDKVTREMADKALVHQFQPHKGYGYFDYGKDINWQMWPVKDNEVRWQLHRVKWWQAMALVYHATGDEKYAREWVYQYSDWARKNPLGLSQDNDKFVWRPLEVSDRVQSLPPTFSLFVNSPAFTPAFLMEFLNSYHQQADYLSTHYAEQGNHRLFEAQRNLFAGVSFPEFKDSPRWRQTGISVLNTEIKKQVYADGMQFELSPIYHVAAIDIFLKAYGSAKRVNLEKEFPQSYVQTVENMIMALISISLPDYNTPMFGDSWITDKNFRMAQFASWARVFPANQAIKYFATDGKQGKAPNFLSKALSNAGFYTFRSGWDKNATVMVLKASPPGEFHAQPDNGTFELFIKGRNFTPDAGVFVYSGDEAIMKLRNWYRQTRIHSTLTLDNQNMVITKARQNKWETGNNLDVLTYTNPSYPNLDHQRSVLFINKKYFLVIDRAIGEATGNLGVHWQLKEDSNPVFDKTKNRVYTTYRDGNNLMIQSLNADRTSLNEEEGKVSYVYNKELKRPAFVFEKPKKNAGTQNFVSIVYPYDGQKAPEISIRENKGNDFEKGKLNLTLTINGKQQLVLVP
Take B1: in [6], the “removal of MIG30 staining from liver by glycosidase” value is “Neither the DNA nor the MIG30 staining were significantly removed”.

B2: CXCL9: full-length chemokine CXCL9 (protein, UniProt Q07325 1-125, looked up)
chain: MKKSGVLFLLGIILLVLIGVQGTPVVRKGRCSCISTNQGTIHLQSLKDLKQFAPSPSCEKIEIIATLKNGVQTCLNPDSADVKELIKKWEKQVSQKKKQKNGKKHQKKKVLKVRKSQRSRQKKTT
modifications: full-length
Regarding B2, the “binding to bacterial DNA” value in the data set on bacterial DNA is listed as “bind to bacterial DNA”.
